Results as given in paper PMC3929235 (Bioorganic & medicinal chemistry letters, 2013).

What was measured:
human α3β2 AChRs = human α3β2 AChRs (Homo sapiens, UniProt P17787+P32297); experiment: Counter-screen against α3β2 nAChR; type: cell-based
Outline: (§1)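 HEK tsA201 cells stably expressing the human receptor, kept in high-glucose DMEM with 10% FBS at 37 °C. Seeded on poly-D-lysine wells (150,000/well α4β2, α3β2; 200,000/well α3β2α5), then held at 29 °C for 20 h to raise expression. Membrane-potential dye fluorometry. Test compound serial dilutions added 15 min before nicotine. Response enhancement over nicotine alone, 3–4 wells per point, Hill fit; efficacy relative to reference PAM.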

human α3β4α5 AChRs = human α3β4α5 AChRs (Homo sapiens, UniProt P30532+P30926+P32297); experiment: Counter-screen against α3β4α5 nAChR; type: cell-based
Sequence of human α3β4α5 AChRs (P32297 32-505): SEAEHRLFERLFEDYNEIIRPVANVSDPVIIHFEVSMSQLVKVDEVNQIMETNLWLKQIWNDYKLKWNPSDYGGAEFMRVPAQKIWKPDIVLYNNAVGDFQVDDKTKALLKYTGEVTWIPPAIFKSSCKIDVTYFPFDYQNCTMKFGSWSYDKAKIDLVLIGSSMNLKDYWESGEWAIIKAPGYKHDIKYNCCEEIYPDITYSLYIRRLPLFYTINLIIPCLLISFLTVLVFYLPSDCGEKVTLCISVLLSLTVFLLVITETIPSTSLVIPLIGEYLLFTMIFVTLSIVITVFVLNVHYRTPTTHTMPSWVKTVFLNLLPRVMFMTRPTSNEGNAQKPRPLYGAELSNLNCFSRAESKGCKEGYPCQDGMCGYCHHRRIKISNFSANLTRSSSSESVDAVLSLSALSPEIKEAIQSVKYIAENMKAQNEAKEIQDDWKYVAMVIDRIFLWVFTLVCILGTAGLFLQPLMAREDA
Sequence of human α3β4α5 AChRs (P30926 22-498): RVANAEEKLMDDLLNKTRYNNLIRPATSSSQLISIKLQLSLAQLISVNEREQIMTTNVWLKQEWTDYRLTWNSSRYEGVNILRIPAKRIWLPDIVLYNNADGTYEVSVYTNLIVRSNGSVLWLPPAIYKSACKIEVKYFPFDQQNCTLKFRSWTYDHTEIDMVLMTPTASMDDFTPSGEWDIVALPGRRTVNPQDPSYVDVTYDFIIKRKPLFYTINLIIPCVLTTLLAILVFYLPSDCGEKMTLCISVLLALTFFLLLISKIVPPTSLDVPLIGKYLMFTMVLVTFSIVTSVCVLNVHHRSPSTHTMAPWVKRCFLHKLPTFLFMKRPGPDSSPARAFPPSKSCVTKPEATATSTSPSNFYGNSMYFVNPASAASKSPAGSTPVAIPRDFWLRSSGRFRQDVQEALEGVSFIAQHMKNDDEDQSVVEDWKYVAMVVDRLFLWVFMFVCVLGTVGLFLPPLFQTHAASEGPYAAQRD
Sequence of human α3β4α5 AChRs (P30532 23-468): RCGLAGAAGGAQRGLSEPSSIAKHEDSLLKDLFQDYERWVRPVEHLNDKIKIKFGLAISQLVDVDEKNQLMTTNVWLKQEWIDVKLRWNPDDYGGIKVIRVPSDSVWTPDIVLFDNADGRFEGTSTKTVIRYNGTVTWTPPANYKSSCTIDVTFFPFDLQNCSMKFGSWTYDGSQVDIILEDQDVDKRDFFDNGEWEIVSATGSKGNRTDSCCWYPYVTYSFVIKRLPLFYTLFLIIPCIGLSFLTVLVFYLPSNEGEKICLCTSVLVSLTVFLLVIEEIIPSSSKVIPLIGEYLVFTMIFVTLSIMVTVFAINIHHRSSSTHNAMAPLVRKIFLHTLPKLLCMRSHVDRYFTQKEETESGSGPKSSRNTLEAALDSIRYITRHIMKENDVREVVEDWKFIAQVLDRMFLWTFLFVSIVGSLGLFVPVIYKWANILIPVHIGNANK
Outline: (§2)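 Membrane-potential fluorometry on HEK tsA201 cells stably expressing human receptor, cultured in high-glucose DMEM with 10% FBS, 37 °C, 5% CO2. Poly-D-lysine-coated wells seeded at 150,000 (α3β4) or 200,000 (α3β4α5) cells. Serial dilutions of test compound applied 15 min before nicotine, injected during recording. Points averaged from 3–4 wells; Hill equation fitted to enhancement relative to nicotine-evoked signal.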

human α3β2α5 AChRs = human α3β2α5 AChRs (Homo sapiens, UniProt P17787+P30532+P32297); experiment: Counter-screen against α3β2α5 nAChR; type: cell-based
Sequence of human α3β2α5 AChRs (P32297 32-505): as the sequence (P32297 32-505) above
Sequence of human α3β2α5 AChRs (P17787 26-502): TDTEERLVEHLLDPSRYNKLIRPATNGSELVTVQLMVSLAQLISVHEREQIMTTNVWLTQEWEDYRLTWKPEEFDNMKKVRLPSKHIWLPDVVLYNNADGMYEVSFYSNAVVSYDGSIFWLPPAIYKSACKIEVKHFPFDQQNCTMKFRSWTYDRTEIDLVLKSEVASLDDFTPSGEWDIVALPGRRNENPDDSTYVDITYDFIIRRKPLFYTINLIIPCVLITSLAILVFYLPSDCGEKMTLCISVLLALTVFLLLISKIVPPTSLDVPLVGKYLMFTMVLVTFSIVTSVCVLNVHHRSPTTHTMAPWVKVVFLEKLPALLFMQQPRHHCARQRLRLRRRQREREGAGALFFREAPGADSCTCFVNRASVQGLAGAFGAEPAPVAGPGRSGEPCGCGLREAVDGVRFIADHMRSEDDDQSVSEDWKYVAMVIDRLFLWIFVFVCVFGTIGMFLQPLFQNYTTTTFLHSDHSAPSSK
Sequence of human α3β2α5 AChRs (P30532 23-468): as the sequence (P30532 23-468) above
Outline: as §1

human α4β2α5 AChRs = human α4β2α5 AChRs (Homo sapiens, UniProt P17787+P30532+P43681); experiment: FLEXstation membrane potential assay, PAM of nicotine response at α4β2α5; type: cell-based; conditions: for activation at 1 µM: read-out: PAM(Y or N)
Sequence of human α4β2α5 AChRs (P43681 29-627 limits assumed): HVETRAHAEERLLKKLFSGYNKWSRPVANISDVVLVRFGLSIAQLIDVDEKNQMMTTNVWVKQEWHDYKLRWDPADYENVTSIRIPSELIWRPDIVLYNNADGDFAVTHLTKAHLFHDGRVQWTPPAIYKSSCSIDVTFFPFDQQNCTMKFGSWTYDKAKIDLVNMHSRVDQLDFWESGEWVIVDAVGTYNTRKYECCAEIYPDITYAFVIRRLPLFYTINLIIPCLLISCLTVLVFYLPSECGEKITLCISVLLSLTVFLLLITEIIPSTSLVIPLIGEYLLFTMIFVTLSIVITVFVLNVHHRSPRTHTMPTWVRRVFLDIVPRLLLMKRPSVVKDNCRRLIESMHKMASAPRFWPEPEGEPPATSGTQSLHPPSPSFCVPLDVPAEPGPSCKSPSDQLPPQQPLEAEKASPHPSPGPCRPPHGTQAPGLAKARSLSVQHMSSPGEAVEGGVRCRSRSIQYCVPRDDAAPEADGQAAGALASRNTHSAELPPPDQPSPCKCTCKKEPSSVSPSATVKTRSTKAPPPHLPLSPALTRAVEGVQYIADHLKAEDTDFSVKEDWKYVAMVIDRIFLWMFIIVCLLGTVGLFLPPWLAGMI
Sequence of human α4β2α5 AChRs (P17787 26-502): as the sequence (P17787 26-502) above
Sequence of human α4β2α5 AChRs (P30532 23-468): as the sequence (P30532 23-468) above

human α3β4 AChRs = human α3β4 AChRs (Homo sapiens, UniProt P30926+P32297); experiment: Counter-screen against α3β4 nAChR; type: cell-based
Sequence of human α3β4 AChRs (P32297 32-505): as the sequence (P32297 32-505) above
Sequence of human α3β4 AChRs (P30926 22-498): as the sequence (P30926 22-498) above
Outline: as §2

human α4β2 AChRs = human α4β2 AChRs (Homo sapiens, UniProt P17787+P43681); experiment: FLEXstation membrane potential assay at α4β2; type: cell-based
Sequence of human α4β2 AChRs (P43681 29-627 limits assumed): as the sequence (P43681 29-627 limits assumed) above
Sequence of human α4β2 AChRs (P17787 26-502): as the sequence (P17787 26-502) above
Outline: as §1

Pharmacokinetics in mice = type: in vivo

Sequence of human α3β2 AChRs (P32297 32-505): as the sequence (P32297 32-505) above
Sequence of human α3β2 AChRs (P17787 26-502): as the sequence (P17787 26-502) above

| Structure (SMILES) | activation at 1 µM (human α4β2α5 AChRs) [%] | also measured |
| --- | --- | --- |
| N#Cc1cccc(-c2nc(-c3cccnc3)no2)c1 [Compound 1a, 3-(3-(pyridin-3-yl)-1,2,4-oxadiazol-5-yl)benzonitrile, reference compound] | – | activity against α3β2 (human α3β2 AChRs): no activity; activity against α3β4α5 (human α3β4α5 AChRs): no activity; activity against α3β2α5 (human α3β2α5 AChRs): no activity; Emax (human α4β2α5 AChRs; Maximum efficacy relative to NS9283): 1; activity against α3β4 (human α3β4 AChRs): no activity; agonist activity at α4β2 (human α4β2 AChRs; without orthosteric agonist): no agonist activity |
| N#Cc1cccc(-c2nc(-c3ccccc3)no2)c1 [Compound 1b] | < 50 | – |
| N#Cc1cccc(-c2nc(-c3ccccn3)no2)c1 [Compound 1c] | < 50 | – |
| N#Cc1cccc(-c2nc(-c3ccncc3)no2)c1 [Compound 1d] | < 50 | – |
| C[n+]1cccc(-c2noc(-c3cccc(C#N)c3)n2)c1 [Compound 1e] | < 50 | – |
| c1ccc(-c2nc(-c3cccnc3)no2)cc1 [Compound 4a] | < 50 | – |
| Clc1ccccc1-c1nc(-c2cccnc2)no1 [Compound 4b] | < 50 | – |
| Clc1ccc(-c2nc(-c3cccnc3)no2)cc1 [Compound 4c] | < 50 | – |
| Fc1cccc(-c2nc(-c3cccnc3)no2)c1 [Compound 4d] | < 50 | – |
| Fc1cccc(-c2nc(-c3cccnc3)no2)c1F [Compound 4e] | < 50 | – |
| O=[N+]([O-])c1ccccc1-c1nc(-c2cccnc2)no1 [Compound 4g] | < 50 | – |
| FC(F)(F)c1cccc(-c2nc(-c3cccnc3)no2)c1 [Compound 4j] | < 50 | – |
| FC(F)(F)Oc1cccc(-c2nc(-c3cccnc3)no2)c1 [Compound 4k] | < 50 | – |
| COc1cccc(-c2nc(-c3cccnc3)no2)c1 [Compound 4l] | < 50 | – |
| N#Cc1cccc(-n2ccc(-c3cccnc3)n2)c1 [Compound 5a] | < 50 | – |
| N#Cc1cccc(-n2cc(-c3cccnc3)cn2)c1 [Compound 5b] | < 50 | – |
| N#Cc1cccc(-c2ccn(-c3cccnc3)n2)c1 [Compound 5c] | < 50 | – |
| N#Cc1cccc(-c2cn(-c3cccnc3)cn2)c1 [Compound 5d] | < 50 | – |
| N#Cc1cccc(-n2cnc(-c3cccnc3)c2)c1 [Compound 5e] | < 50 | – |
| N#Cc1cccc(-c2ncn(-c3cccnc3)n2)c1 [Compound 5f] | < 50 | – |
| N#Cc1cccc(-n2cc(-c3cccnc3)nn2)c1 [Compound 5j] | < 50 | – |
| N#Cc1cccc(-n2nnc(-c3cccnc3)n2)c1 [Compound 5k, 3-(5-(pyridin-3-yl)-2H-tetrazol-2-yl)benzonitrile] | – | activity against α3β2 (human α3β2 AChRs): no activity; activity against α3β4α5 (human α3β4α5 AChRs): no activity; clearance (in words) (Pharmacokinetics in mice; mice): moderate clearance; oral exposure (in words) (Pharmacokinetics in mice; mice): very good oral exposure; clearance (Pharmacokinetics in mice; mouse, in vivo, intravenous, 1 mg/kg): 46 mL/min/kg; activity against α3β2α5 (human α3β2α5 AChRs): no activity; activity against α3β4 (human α3β4 AChRs): no activity; PAM potency on α4β2 (in words) (human α4β2 AChRs; compared with α4β2α5): equally potent |

The next lines start with results.

| activation at 1 µM (human α4β2α5 AChRs) [%] | Structure (SMILES) | also measured |
| --- | --- | --- |
| < 50 | C[n+]1cccc(-c2nnn(-c3cccc(C#N)c3)n2)c1 [Compound 11a] | – |
| < 50 | N#Cc1cccc(-n2nnc(-c3ccccc3)n2)c1 [Compound 11b] | – |
| < 50 | N#Cc1cccc(-n2nnc(-c3ccncc3)n2)c1 [Compound 11c] | – |
| < 50 | N#Cc1cccc(-n2nnc(-c3ccccn3)n2)c1 [Compound 11d] | – |
| < 50 | N#Cc1cccc(-n2nnc(-c3ccc(Cl)nc3)n2)c1 [Compound 11e] | – |
| < 50 | N#Cc1cccc(-n2nnc(-c3cccnc3Cl)n2)c1 [Compound 11f] | – |
| < 50 | N#Cc1cccc(-n2nnc(-c3cncc(Cl)c3)n2)c1 [Compound 11g] | – |
| < 50 | N#Cc1cccc(-n2nnc(-c3cnccc3Cl)n2)c1 [Compound 11h] | – |
| < 50 | Fc1ccc(-n2nnc(-c3cccnc3)n2)c(F)c1 [Compound 12a] | – |
| < 50 | COc1ccc(OC)c(-n2nnc(-c3cccnc3)n2)c1 [Compound 12b] | – |
| < 50 | Clc1cc(Cl)cc(-n2nnc(-c3cccnc3)n2)c1 [Compound 12c] | – |
| < 50 | COc1cc(OC)cc(-n2nnc(-c3cccnc3)n2)c1 [Compound 12d] | – |
| < 50 | NC(=O)c1cccc(-n2nnc(-c3cccnc3)n2)c1 [Compound 12e] | – |
| < 50 | Cc1ccc(-n2nnc(-c3cccnc3)n2)cc1C#N [Compound 12g] | – |
| < 50 | Clc1ccccc1-n1nnc(-c2cccnc2)n1 [Compound 12i] | – |
| < 50 | Brc1cccc(-n2nnc(-c3cccnc3)n2)c1 [Compound 12j] | – |
